From ChEMBL document CHEMBL1124331, “Mitomycin C analogues with a substituted hydrazine at position 7. Synthesis, spectral properties, and biological activity” (1989) come the findings set out here.

The subject of test [1] is P388. The test is described as follows: Minimum effective dose observed for the substrate. The class given is functional. The note with it: Mus musculus, read-out: MED. The method, boiled down: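 Same ip P388 leukemia model with ip dosing; minimum effective dose taken as lowest mg/kg per dose giving %T/C ≥ 125, with concurrent mitomycin C values.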
In test [2] the test system is P388. The test is described as follows: Compound (25.6 mg/kg) was tested in vivo against P388 lymphocytic leukemia screen for Median survival time. In kind it is functional, Mus musculus. In a few lines:
(§1)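 Murine P388 lymphocytic leukemia, tumour implanted ip and drug also given ip; testing at Bristol-Myers. Median survival time recorded at the optimal dose (mg/kg per dose) beside concurrently run mitomycin C control; %T/C = treated median survival/control median survival × 100.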

Test [3] concerns P388. As to the kind of experiment: Compound (51.2 mg/kg) was tested in vivo against P388 lymphocytic leukemia screen for Median survival time. The class given is functional, Mus musculus. The method, boiled down:
as §1

Test [4] concerns P388. As to the kind of experiment: Compound (6.4 mg/kg) was tested in vivo against P388 lymphocytic leukemia screen for Median survival time. The class given is functional, Mus musculus. The method, boiled down:
as §1

The T/C is the result in the treated group divided by that in the control group, in per cent. On to `CO[C@@]12[C@H](COC(N)=O)c3c(O)c(/N=N/C(=O)OCC4c5ccccc5-c5ccccc54)c(C)c(O)c3N1C[C@@H]1N[C@@H]12`, for which, in the test with P388 [1], the minimal effective dose came to 0.8 mg/kg. Besides, the T/C in the test on P388 [2] stood at 195%.

For the compound `CO[C@@]12[C@H](COC(N)=O)c3c(O)c(/N=N/C(=O)c4cccnc4)c(C)c(O)c3N1C[C@@H]1N[C@@H]12`, the minimal effective dose in the test with P388 [1] worked out at 12.8 mg/kg. The same compound returned a T/C with P388 [2] of 150%.

With `CO[C@@]12[C@H](COC(N)=O)c3c(O)c(/N=N/C(C)=O)c(C)c(O)c3N1C[C@@H]1N[C@@H]12`, in the test with P388 [1], the minimal effective dose was 1.6 mg/kg. Moreover, the T/C with P388 [3] came out at 190%.

Consider `CO[C@@]12[C@H](COC(N)=O)c3c(O)c(/N=N/C(=O)OC(C)(C)C)c(C)c(O)c3N1C[C@@H]1N[C@@H]12`, for which the minimal effective dose in the test with P388 [1] turned out to be 0.8 mg/kg. The compound further gave a T/C in the test with P388 [2] of 160%.

Turning to `CO[C@@]12[C@H](COC(N)=O)c3c(O)c(/N=N/C(=O)c4ccccc4)c(C)c(O)c3N1C[C@@H]1N[C@@H]12`, the minimal effective dose with P388 [1] came out at 0.8 mg/kg. This compound had a T/C in the test with P388 [2] of 150%.

Turning to `CCOC(=O)/N=N/c1c(C)c(O)c2c(c1O)[C@@H](COC(N)=O)[C@@]1(OC)[C@H]3N[C@H]3CN21`, in the test on P388 [1], the minimal effective dose amounted to 0.8 mg/kg. This compound came in with a T/C in the test on P388 [2] of 180%.

As for `CO[C@@]12[C@H](COC(N)=O)c3c(O)c(/N=N/C(=O)c4cccs4)c(C)c(O)c3N1C[C@@H]1N[C@@H]12`, in the test with P388 [1], the minimal effective dose came to 0.8 mg/kg. This compound also showed a T/C with P388 [4] of 140%.

On to `CO[C@@]12[C@H](COC(N)=O)c3c(O)c(/N=N/C(=O)OCc4ccccc4)c(C)c(O)c3N1C[C@@H]1N[C@@H]12`, for which the minimal effective dose with P388 [1] came to 1.6 mg/kg. Further, the T/C with P388 [4] amounted to 185%.
